# sdo1 growth = restores growth of sdo1-depleted yeast; S. cerevisiae sdo1-depleted JHY4D growth rescue, OD600 30 h; stronger effect = higher value; pdr5 snq2 efflux-pump mutant strain; z-score at 10 µM; actives 0.21% (n = 140,000);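 active means z-score above 3 at both the 24 hr and the 30 hr optical density reads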;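 further: z-score against mean and SD of all compound wells on the same plate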
# Yeast life ext = yeast lifespan extension | S. cerevisiae growth with nicotinamide, OD615; deaD strain in restrictive glucose medium | inhibition of the nicotinamide effect, % at 10 µM | actives 0.68% (n = 130,000);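 active means inhibition above a set limit, placed 3 SD over the median of all compounds, cut at about 26% in these data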;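 further: 0% = nicotinamide-treated wells and 100% = cells grown without nicotinamide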
#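 assay system = DeaD-strain S. cerevisiae | buffer or medium = restrictive glucose medium | reagent = 1.5 mM nicotinamide | compound = 10 µM single point, 0.25% DMSO | incubation = 48 h compound exposure at 30 °C, humidified | signal = OD615 measurement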
# BB579 growth dn = chemicals that inhibit yeast BB579 growth in restrictive medium (lifespan-shortening candidates) | S. cerevisiae BB579 growth, OD615, 48 h | inhibition, % at 10 µM | actives 0.51% (n = 140,000) | AID 804;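 active means inhibition above a set limit, 3 SD over the mean compound inhibition, cut at about 44% in these data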
#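 controls = amphotericin B 10 µg/mL, positive | assay system = DeaD yeast strain BB579 | schedule = 48 h compound exposure at 30 °C after 4 h preincubation | detection = OD615 turbidity measurement | medium = restrictive CSMM-D medium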
# RAM network inh = blocks the yeast RAM network | S. cerevisiae dse1pr::URA3 reporter, 5-FOA growth OD615, 2 d; analog-sensitive cbk1-as2 kinase mutant strain | inhibition, % at 50 µM | actives 1.8% (n = 190,000) | AID 868;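 active means inhibition above a set limit, 3 SD over mean compound inhibition, cut at about 8.4% in these data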;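 further: 0% = DMSO-only wells with no growth and 100% = 10 µM 1-NA-PP1 full growth; inhibition rescues growth on 5-FOA so higher OD means more RAM inhibition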
# * hit, by the source's call; x = no result shown. Most compounds without a hit are left out; they make up all but 2.7% or so of the library.
SMILES,sdo1 growth,Yeast life ext,BB579 growth dn,RAM network inh
O=C(Nc1cc(Sc2ccccn2)cc([N+](=O)[O-])c1)c1cccc(F)c1,-1.2,-3,-22,9.4*
O=C(O)CNC(=S)N(Cc1ccccc1)Cc1cccs1,x,x,x,2
CCOCCCNC(=O)c1cc2c(-c3ccc(Cl)cc3)nn(C)c2s1,-1.3,-5,-23,9.0*
CC(C)C(c1nnnn1Cc1ccccc1)N1CCN(Cc2ccc3c(c2)OCO3)CC1 (stereo not given),-1.1,65*,4,1
O=C(Nc1ccccc1-c1nnc(SCc2ccc(Cl)cc2)o1)c1ccccc1,0.48,6,-54,8.4*
COc1ccc(-c2cc(=O)oc3cc(OC(=O)C4CCCCC4)ccc23)cc1,-0.21,4,-13,11*
CC(C)C(c1nnnn1Cc1ccc(F)cc1)N1CCN(c2ccc(O)cc2)CC1 (stereo not given),x,x,x,1
C=CCNC(=O)COC(=O)c1cccnc1Nc1ccccc1F,x,x,x,1
CCS(=O)(=O)c1nc(S(=O)(=O)c2ccc(Cl)cc2)c(NCCOC)s1,x,x,x,0
CCOC(=O)/C(=N\Nc1ccccc1)c1csc(Nc2ccc(C)cc2)n1,-1.1,-2,-1,10*
Cc1cc(C(=O)COc2ccccc2C(N)=O)c(C)n1C,x,x,x,2
CN(CC(=O)NCCc1ccccc1)S(=O)(=O)c1ccccc1,x,x,x,1
CCn1cc(Cl)c(C(=O)N2N=C3/C(=C/c4cccs4)CCCC3C2c2cccs2)n1 (stereo not given),-1.3,x,-53,10*
Cc1ccc(-n2c(O)c(/C=N/n3cnnc3)c3ccccc3c2=O)cc1,0.49,-21,-32,-1
O=C(CCCn1c(SCC(=O)c2ccc(Cl)cc2)nc2ccccc2c1=O)NCc1ccco1,-0.51,11,-38,8.5*
CCc1ccc(C2NC(=S)NC3=C2C(=O)N(c2ccccc2OC)C(c2ccc(CC)cc2)N3)cc1 (stereo not given),-1.8,-18,53*,1
CCCc1cc(-c2n[nH]c(=S)n2CC)cs1,x,x,x,-1
O=c1c2c(-c3ccccc3)csc2nc2n1CCC2,1.4,-17,-15,5
CCCCn1c(/N=C/c2c[nH]c3ccccc23)nc2ccccc21,-2,-19,44*,-2
Cc1c[n+](C)ccc1CC1C([N+](=O)[O-])=C[N-]c2ncnn21 (stereo not given),x,x,x,1
COc1ccccc1N1C(=O)CC1(C#N)c1ccc(OCc2ccccc2)cc1 (stereo not given),-0.56,13,-36,7
COc1ccc(OCCNc2cc(N3CCOCC3)ccc2[N+](=O)[O-])cc1,-1.7,-11,-45,4
CC(=O)c1ccc(S(=O)(=O)N2CCCCC2C(=O)O)cc1 (stereo not given),x,x,x,1
O=C(NCCc1ccccc1)c1nc(-c2cccs2)no1,x,x,x,-1
CCC(=O)n1nc(NCc2ccccc2OC)nc1NCc1ccccc1OC,-1.2,-4,-78,9.2*
SMILES,sdo1 growth,Yeast life ext,BB579 growth dn,RAM network inh
COc1ccc(CCNC(=O)CSc2nnc3ccccn23)cc1,x,x,x,2
Cc1ccc(-c2cn(-c3ccccc3)c(SCC(=O)NC3CCS(=O)(=O)C3)n2)cc1C (stereo not given),-0.58,-6,-21,0
COC(=O)CSc1nnc(-c2ccco2)n1Cc1ccco1,0.01,-7,-11,1
O=[N+]([O-])c1cc(S(=O)(=O)N2CCCC2)ccc1NCCc1ccccc1,-1.5,4,-13,9.7*
CCCNC(=O)Cn1c(=O)/c(=C\c2ccc(-c3cccc([N+](=O)[O-])c3)o2)s/c1=C\C(=O)C(C)(C)C,0.4,5,-30,9.4*
CCCSC1=N/C(=C\c2ccsc2)C(=O)S1,-0.34,-13,-41,4
COC(=O)Nc1[nH]ncc1[N+](=O)[O-],x,x,x,2
COc1ccc(C(=O)/C=C2/c3ccccc3CC(C)(C)N2C)cc1OC,0.21,1,5,1
CCN(c1cccc(C)c1)S(=O)(=O)c1ccc2c3c(cccc13)C(=O)N2,-1.8,x,-15,8.5*
O=C(COc1ccc(Br)cc1Cl)NC(=O)NCc1ccccc1,-0.19,7,-32,8.8*
Cc1nn(C(C)(C)C)c(OC(=O)c2ccc(Br)o2)c1Sc1ccccc1,-0.47,33*,-27,11*
O=C(CN1CCN(S(=O)(=O)c2ccccc2F)CC1)Nc1ccccc1C(=O)c1ccccc1,x,x,x,11*
O=C(CNc1ccccc1)NN=C1CCCC1,x,x,x,0
O=S(=O)(NC1CCCC1)c1ccc(S(=O)(=O)N(Cc2cccs2)CC2CCCO2)cc1 (stereo not given),-1.4,-8,-50,9.6*
Cc1ccc(OCCCC(=O)NCc2ccco2)c(C)c1,x,x,x,-1
O=C(Nc1ccc2c(c1)OCCO2)NC1(C(F)(F)F)Oc2ccccc2O1,-1.7,30*,-49,1
O=C(NCCc1ccccn1)C(F)(F)C(F)(F)C(F)(F)C(F)(F)C(F)(F)C(F)(F)C(F)(F)C(F)F,0.71,33*,-26,-1
